From ChEMBL document CHEMBL3046177, “Plant growth inhibitory activity of p-hydroxyacetophenones and tremetones from Chilean endemic Baccharis species and some analogous: a comparative study” (J Agric Food Chem, 2002)
The source made the active and inactive calls. The rule behind the calls is not given here.

Legend:
Physalis ixocarpa [1] = test: Phytotoxicity against Physalis ixocarpa assessed as inhibition of seed respiration during germination after 24 hr; format: functional, organism-based
Summary of the method: (§1)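 Oxygen uptake of germinating seeds measured polarographically with a Clark-type electrode at 25 °C in a nonilluminated cell over 5 and 10 min, at several compound concentrations. Expressed as percent of control (100%). Three experiments; RI50 from Probit analysis.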

Lolium multiflorum [2] = test: Phytotoxicity against Lolium multiflorum (Italian ryegrass) assessed as inhibition of seed germination at 500 uM after 48 hr; format: functional
Summary of the method: (§2)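 Seeds of uniform size on Whatman No.1 filter paper in 85 mm Petri dishes, wetted with 8 or 10 mL deionized water or test solution (MeOH < 1%); controls got matching water/methanol. Sealed, incubated at 28 °C in the dark, scored at 48 h intervals; germination = 1 mm radicle extrusion. Three replicates.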

Trifolium pratense [3] = test: Increase of shoot development during seeding stage in Trifolium pratense (red clover) at 200 uM after 120 hr; format: functional, organism-based
Summary of the method: (§3)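 Petri-dish seedling assay on filter paper wetted with test solution (MeOH < 1%), 28 °C in the dark. Coleoptile/hypocotyl and root lengths of all germinated seeds measured after 120 h, then plants dried to constant weight at 40 °C. Three replicates; 50% inhibitory concentrations by Probit analysis of percent inhibition versus concentration.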

Physalis ixocarpa [4] = test: Increase of shoot development during seeding stage in Physalis ixocarpa up to 50 uM after 120 hr; format: functional, organism-based; summary of the method: as §3
Trifolium pratense [5] = test: Increase of root development during seeding stage in Trifolium pratense (red clover) at 50 to 300 uM after 120 hr; format: functional, organism-based; summary of the method: as §3
Lactuca sativa [6] = test: Increase of root development during seeding stage in Lactuca sativa (lettuce) at 50 to 300 uM after 120 hr; format: functional, organism-based; summary of the method: as §3
Trifolium pratense [7] = test: Phytotoxicity against Trifolium pratense (red clover) assessed as inhibition of root development during seeding stage after 120 hr; format: functional, organism-based; details: for IC50: read-out: I50; summary of the method: as §3
Trifolium pratense [8] = test: Phytotoxicity against Trifolium pratense (red clover) assessed as inhibition of shoot development during seeding stage after 120 hr; format: functional, organism-based; details: for IC50: read-out: I50; summary of the method: as §3
Physalis ixocarpa [9] = test: Phytotoxicity against Physalis ixocarpa assessed as inhibition of root development during seeding stage after 120 hr; format: functional, organism-based; details: for IC50: read-out: I50; summary of the method: as §3
Physalis ixocarpa [10] = test: Phytotoxicity against Physalis ixocarpa assessed as inhibition of shoot development during seeding stage after 120 hr; format: functional, organism-based; details: for IC50: read-out: I50; summary of the method: as §3
Lactuca sativa [11] = test: Phytotoxicity against Lactuca sativa (lettuce) assessed as inhibition of root development during seeding stage after 120 hr; format: functional, organism-based; details: for IC50: read-out: I50; summary of the method: as §3
Lactuca sativa [12] = test: Phytotoxicity against Lactuca sativa (lettuce) assessed as inhibition of shoot development during seeding stage after 120 hr; format: functional, organism-based; details: for IC50: read-out: I50; summary of the method: as §3
Lolium multiflorum [13] = test: Phytotoxicity against Lolium multiflorum (Italian ryegrass) assessed as inhibition of root development during seeding stage after 120 hr; format: functional, organism-based; details: for IC50: read-out: I50; summary of the method: as §3
Lolium multiflorum [14] = test: Phytotoxicity against Lolium multiflorum (Italian ryegrass) assessed as inhibition of shoot development during seeding stage after 120 hr; format: functional, organism-based; details: for IC50: read-out: I50; summary of the method: as §3
Trifolium pratense [15] = test: Phytotoxicity against Trifolium pratense (red clover) assessed as inhibition of seed germination after 48 hr; format: functional; summary of the method: as §2
Lolium multiflorum [16] = test: Phytotoxicity against Lolium multiflorum (Italian ryegrass) assessed as inhibition of seed respiration during germination at 300 to 500 uM after 24 hr; format: functional, organism-based; summary of the method: as §1
Lolium multiflorum [17] = test: Increase of seed respiration during germination in Lolium multiflorum (Italian ryegrass)at 30 uM; format: functional, organism-based; summary of the method: as §1
Trifolium pratense [18] = test: Phytotoxicity against Trifolium pratense (red clover) assessed as inhibition of seed respiration during germination after 24 hr; format: functional, organism-based; summary of the method: as §1
Lactuca sativa [19] = test: Phytotoxicity against Lactuca sativa (lettuce) assessed as inhibition of seed respiration during germination after 24 hr; format: functional, organism-based; summary of the method: as §1
Lolium multiflorum [20] = test: Phytotoxicity against Lolium multiflorum (Italian ryegrass) assessed as inhibition of seed respiration during germination after 24 hr; format: functional, organism-based; summary of the method: as §1
Physalis ixocarpa [21] = test: Phytotoxicity against Physalis ixocarpa assessed as inhibition of seed germination after 48 hr; format: functional; summary of the method: as §2
Lactuca sativa [22] = test: Phytotoxicity against Lactuca sativa (lettuce) assessed as inhibition of seed germination after 48 hr; format: functional; summary of the method: as §2
Lolium multiflorum [23] = test: Phytotoxicity against Lolium multiflorum (Italian ryegrass) assessed as inhibition of seed germination after 48 hr; format: functional; summary of the method: as §2
[24] = test system: Lolium multiflorum (ryegrass); test: Phytotoxicity against Lolium multiflorum (ryegrass) assessed as inhibition of seed germination at 500 uM after 48 hr
Physalis ixocarpa [25] = test: Phytotoxicity against Physalis ixocarpa assessed as inhibition of seed respiration during germination after 72 hr; format: functional, organism-based; details: read-out: I50; summary of the method: as §1
[26] = test system: Radical scavenging activity; test: Antioxidant activity assessed as DPPH free radical scavenging activity after 30 min by TLC autographic assay; format: functional; details: in the assay text read “spectrophotometric assay” for “TLC autographic assay”; read-out: I50
[27] = Antioxidant activity assessed as inhibition of bleaching of water soluble crocin measured every 5 min by spectrophotometric analysis; format: functional
Summary of the method: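 Aqueous mixture of 10 µM crocin, 1 mM t-BuOOH and 0.5 M t-BuOH with serial dilutions of test compound, placed under UV254 light; crocin bleaching (absorbance decrease) and fluorescence emission at 440 and 470 nm followed every 5 min. Three experiments, mean ± SEM.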

Spinacia oleracea [28] = test: Inhibition of ATP synthesis in Spinacia oleracea (spinach) chloroplasts; format: functional
Summary of the method: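 Spinach thylakoids in 100 mM sorbitol, 5 mM MgCl2, 10 mM KCl, 1 mM Na+-tricine, pH 8, with 50 µM methyl viologen as Hill-reaction electron acceptor. Illuminated at 20 °C through 1% CuSO4 filter. ATP synthesis measured titrimetrically.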

Spinacia oleracea [29] = test: Inhibition of H+ uptake in Spinacia oleracea (spinach) chloroplasts; format: functional; details: for IC50: read-out: I50
Summary of the method: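 Spinach thylakoids (from isolated chloroplasts, in sorbitol/tricine/MgCl2/NaCl buffer, pH 7.8) in 100 mM sorbitol, 5 mM MgCl2, 10 mM KCl, 1 mM Na+-tricine, pH 8, with 50 µM methyl viologen. Illuminated at 20 °C through 1% CuSO4 filter. H+ uptake recorded as pH rise from 8.0 to 8.1 with combination microelectrode on expanded scale.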

Phaseolus vulgaris = test: Inhibition of mitochondrial respiration in Phaseolus vulgaris root mitochondria assessed as reduction of oxygen uptake; format: functional; details: read-out: I50
Summary of the method: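 Mitochondria from roots of 72 h dark-grown (28 °C) bean seedlings, Percoll-gradient purified, 0.3-0.5 mg protein (Bradford) per run; integrity checked with HCN. Compounds in 0.5% methanol added after a constant state 3 rate with […] was reached. O2 uptake by Clark electrode; control is mitochondria with 0.5% MeOH. Three experiments; I50 by Probit.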

Trifolium pratense [30] = test: Phytotoxicity against Trifolium pratense (red clover) assessed as inhibition of seed respiration during germination after 72 hr; format: functional, organism-based; details: read-out: I50; summary of the method: as §1
Lactuca sativa [31] = test: Phytotoxicity against Lactuca sativa (lettuce) assessed as inhibition of seed respiration during germination after 72 hr; format: functional, organism-based; details: read-out: I50; summary of the method: as §1
Lolium multiflorum [32] = test: Phytotoxicity against Lolium multiflorum (Italian ryegrass) assessed as inhibition of seed respiration during germination after 72 hr; format: functional, organism-based; details: read-out: I50; summary of the method: as §1

| Compound | I50 (Physalis ixocarpa [1]) | inhibition at 500 µM (Lolium multiflorum [2]) [%] | Activity (Trifolium pratense [3]) | Activity (Physalis ixocarpa [4]) | Activity (Trifolium pratense [5]) | Activity (Lactuca sativa [6]) | IC50 (Trifolium pratense [7]) [µM] | IC50 (Trifolium pratense [8]) [µM] | IC50 (Physalis ixocarpa [9]) [µM] | IC50 (Physalis ixocarpa [10]) [µM] | IC50 (Lactuca sativa [11]) [µM] | IC50 (Lactuca sativa [12]) [µM] | IC50 (Lolium multiflorum [13]) [µM] | IC50 (Lolium multiflorum [14]) [µM] | GI50 (Trifolium pratense [15]) | Activity (Lolium multiflorum [16]) | Activity (Lolium multiflorum [17]) | GI50 (Physalis ixocarpa [21]) | GI50 (Lactuca sativa [22]) | GI50 (Lolium multiflorum [23]) | further results |
| --- | --- | --- | --- | --- | --- | --- | --- | --- | --- | --- | --- | --- | --- | --- | --- | --- | --- | --- | --- | --- | --- |
| C=C(C)[C@H]1Cc2c(ccc(C(C)=O)c2OC(C)=O)O1 [4-ACETYL TREMETONE] | inactive | 30 | Active | Active | Active | Active | 45 | 45 | 70.1 | 65.5 | 87.5 | 89.5 | 82.1 | 87.5 | 40 µM | Active | Active | 55.2 µM | 85.5 µM | 79.9 µM | I50 (Trifolium pratense [18]): inactive; I50 (Lactuca sativa [19]): inactive; I50 (Lolium multiflorum [20]): inactive; inhibition at 500 µM [24]: 30% |
| CC(=O)c1ccc2c(c1)CC(C1(C)CO1)O2 (stereo unspecified) [10,11-EPOXY TREMETONE] | – | – | – | – | – | – | 16.2 | 14.3 | 15.7 | 5.8 | 33.8 | 33 | 72.6 | 65.9 | 22.3 µM | – | – | 19.2 µM | 36.1 µM | 65.6 µM | IC50 (Physalis ixocarpa [25]): 57.5 µM; IC50 [26]: 62.6 µM; inhibition [27]: Active; inhibition (Spinacia oleracea [28]): Dose-dependent effect; inhibition (Spinacia oleracea [29]): Dose-dependent effect; IC50 (Spinacia oleracea [29]): 40.7 µM; IC50 (Phaseolus vulgaris): 109 µM; IC50 (Trifolium pratense [30]): 49.1 µM; IC50 (Lactuca sativa [31]): 58 µM; IC50 (Lolium multiflorum [32]): 67.9 µM |
| CC(=O)c1ccc(O[C@@H]2O[C@H](CO)[C@@H](O)[C@H](O)[C@H]2O)cc1 [PICEIN] | inactive | 30 | Active | Active | Active | Active | – | – | – | – | – | – | – | – | inactive | Active | Active | inactive | inactive | inactive | I50 (Trifolium pratense [7]): inactive; I50 (Trifolium pratense [8]): inactive; I50 (Physalis ixocarpa [9]): inactive; I50 (Physalis ixocarpa [10]): inactive; I50 (Lactuca sativa [11]): inactive; I50 (Lactuca sativa [12]): inactive; I50 (Lolium multiflorum [13]): inactive; I50 (Lolium multiflorum [14]): inactive; I50 (Trifolium pratense [18]): inactive; I50 (Lactuca sativa [19]): inactive; I50 (Lolium multiflorum [20]): inactive; inhibition at 500 µM [24]: 30% |
| CC(=O)c1ccc2c(c1O)C[C@H](C1(C)CO1)O2 (stereo partly specified) | – | – | – | – | – | – | 7.1 | 7.2 | 9.9 | 7.7 | 10.9 | 10.5 | 11.9 | 11.2 | 7.1 µM | – | – | 8.7 µM | 11.5 µM | 10.4 µM | IC50 (Physalis ixocarpa [25]): 15.8 µM; IC50 [26]: 30.6 µM; inhibition [27]: Active; inhibition (Spinacia oleracea [28]): Dose-dependent effect; inhibition (Spinacia oleracea [29]): Dose-dependent effect; IC50 (Spinacia oleracea [29]): 13.8 µM; IC50 (Phaseolus vulgaris): 17.1 µM; IC50 (Trifolium pratense [30]): 10.1 µM; IC50 (Lactuca sativa [31]): 11 µM; IC50 (Lolium multiflorum [32]): 18 µM |
| CC(=O)Oc1ccc(C(C)=O)cc1 [4-(ACETATE)ACETOPHENONE] | inactive | 30 | Active | Active | Active | Active | 221 | 234 | – | – | 38.9 | 39.1 | 75.5 | 77.3 | 233 µM | Active | Active | inactive | 41 µM | 75.3 µM | I50 (Physalis ixocarpa [9]): inactive; I50 (Physalis ixocarpa [10]): inactive; I50 (Trifolium pratense [18]): inactive; I50 (Lactuca sativa [19]): inactive; I50 (Lolium multiflorum [20]): inactive; inhibition at 500 µM [24]: 30% |
